Measured values of several laboratories.
Each line is one published result; the experiments were not run side by side.
Target: Serine/threonine-protein kinase TBK1 (TBK1, Homo sapiens, UniProt Q9UHD2)
One construct used (Q9UHD2 1-729): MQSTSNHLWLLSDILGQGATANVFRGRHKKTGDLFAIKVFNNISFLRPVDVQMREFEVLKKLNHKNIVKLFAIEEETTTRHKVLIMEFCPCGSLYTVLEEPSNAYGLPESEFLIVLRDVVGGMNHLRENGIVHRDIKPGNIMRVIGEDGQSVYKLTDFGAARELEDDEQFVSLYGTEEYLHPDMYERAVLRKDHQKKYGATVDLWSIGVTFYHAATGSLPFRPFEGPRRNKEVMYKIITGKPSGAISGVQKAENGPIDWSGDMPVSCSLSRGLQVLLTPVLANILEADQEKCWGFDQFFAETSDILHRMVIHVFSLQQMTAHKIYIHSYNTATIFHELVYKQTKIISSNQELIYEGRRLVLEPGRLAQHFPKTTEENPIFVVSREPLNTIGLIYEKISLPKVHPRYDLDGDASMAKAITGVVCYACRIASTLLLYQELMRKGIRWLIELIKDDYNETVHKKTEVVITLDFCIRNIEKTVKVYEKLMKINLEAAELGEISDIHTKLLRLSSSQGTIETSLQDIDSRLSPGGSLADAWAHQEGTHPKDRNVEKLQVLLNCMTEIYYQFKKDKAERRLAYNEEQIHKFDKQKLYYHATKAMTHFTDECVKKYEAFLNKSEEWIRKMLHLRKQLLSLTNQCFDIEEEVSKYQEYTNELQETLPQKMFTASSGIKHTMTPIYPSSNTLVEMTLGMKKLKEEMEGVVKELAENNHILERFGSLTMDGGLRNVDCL

SMILES | test | conditions | remaining binding
O=C(NCCCN1CCOCC1)c1ccc(Nc2ncc(Cl)c(-c3ccc(Cl)s3)n2)cc1 | binding, competition with immobilised ligand | 1 µM | 23%
COc1cnc(Nc2cccc(S(N)(=O)=O)c2)nc1N1CCN(c2ccccc2)C(=O)C1 | binding, competition with immobilised ligand | 1 µM | 61%
FC(F)(F)Oc1cccc(-c2cnc3ccc(-c4ccncc4)nn23)c1 | binding, competition with immobilised ligand | 5 µM | 54%
O=C(Nc1ccc(Oc2ccc(F)cc2)cc1)N1CCc2ncccc2[C@H]1c1ccc(F)cc1 | cell-free assay, competition with immobilised ligand | 1 µM | 81%
O=C(c1ccc(Nc2nccc(-c3cc4ccccc4s3)n2)cc1)N1CCC(N2CCCC2)CC1 | binding, competition with immobilised ligand | 1 µM | 27%
F[C@@H]1CCN(c2nccc(-c3cnn4ncccc34)n2)C1 | binding | 1 µM | 84%
O=C(NC[C@@H]1[C@H]2CN(C(=O)OCc3cc(C(F)(F)F)cc(C(F)(F)F)c3)C[C@@H]12)c1ccc2[nH]nnc2c1 | cell-free assay, competition with immobilised ligand | 1 µM | 100%
c1cnn2ncc(-c3ccnc(N4CCC45COC5)n3)c2c1 | binding | 1 µM | 41%
C=CC(=O)N1CCC(C(=O)NCC(=O)N2CCN(c3nc(-c4cnc(N)nc4C(F)F)nc(N4CCOCC4)n3)CC2)CC1 | binding, competition with immobilised ligand | 1 µM | 91%
COc1ccc2c(c1)O[C@H](c1ccc(OC)c(OC)c1)C[C@@H]2NC(=O)C1(c2ccc3c(c2)OC(F)(F)O3)CC1 | cell-free assay, competition with immobilised ligand | 1 µM | 99%
Cc1cnn2ncc(-c3ccnc(N(C)C)n3)c2c1 | binding | 1 µM | 82%
O=C(c1ccc(Nc2ncc(Cl)c(-c3cc4ccccc4s3)n2)cc1)N1CCC(N2CCCC2)CC1 | binding, competition with immobilised ligand | 1 µM | 11%
N[C@@H]1CCN(c2nccc(-c3cnn4ncccc34)n2)C1 | binding | 1 µM | 97%
COc1cccc(CNC(=O)c2nc3scc(COCc4ccc(C(=O)O)cc4)c3c(=O)[nH]2)c1 | cell-free assay, competition with immobilised ligand | 1 µM | 94%
c1cncc(-c2cccc(Nc3nccc(NC4CCCCC4)n3)c2)c1 | binding, competition with immobilised ligand | 10 µM | 62%
CS(=O)(=O)N1CCCC(NC(=O)[C@H](CCC2CCCCC2)NC(=O)c2ccc(CNC(=O)c3cnc4ccccn34)cc2)C1 (stereo partly drawn) | cell-free assay, competition with immobilised ligand | 0.1 µM | 75%
C[C@H]1CCN(c2nccc(-c3cnn4ncccc34)n2)C1 | binding | 1 µM | 80%
O=C(Nc1c[nH]nc1C(=O)NC1CCNCC1)c1cc(F)cc(F)c1 | binding, competition with immobilised ligand | 1 µM | 100%
Nc1ncc2c(n1)-c1c([nH]c3ccc(C#CC4CC4)cc13)CCCC2 | binding, competition with immobilised ligand | 1 µM | 88%
CC1=C(C#N)C(c2ccc3c(c2)c(NC(=O)c2ccccc2C)nn3C)C(C#N)=C(C)N1 | cell-free assay, competition with immobilised ligand | 1 µM | 69%
CN(C)c1nccc(-c2cnn3ncccc23)n1 | binding | 1 µM | 82%
